Bioassay records (PubChem BioAssay)
Hits are enriched below; roughly 4.8% of the tested compounds scored in any of these assays.
HSF1 inhib = HSF1 inhibition; NIH3T3-HGL HSE-luciferase, MG132-induced, luminescence 8 h; active compounds read low; activity change, negative = inhibition, % at 7.5 µM (by protocol); AID 2098; hit rate 0.77% among 300,000;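 active = more than half of replicate wells show activity change below -50%, luminescence cut by over half; inconclusive = some wells, but at most half, below -50%; inactive = no replicate well below -50%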;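 also: luciferase reports HSF-1 transcriptional activity via heat shock element; 0% = median of DMSO wells and -100% = zero luminescence signal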
HSF1 activator = increases HSF-1 driven luciferase reporter signal; NIH3T3-HGL HSF-1 luciferase reporter, MG132, 8 h; 100% = twice DMSO control signal; activation, % at 9 µM; hit rate 1.7% among 300,000;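 active = mean replicate activation of at least 50% with a set share of replicates each reaching 50%; inconclusive = only one of those two conditions met; inactive = mean below 50% and too few replicates reaching it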;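 also: 0% = median of the neutral control wells and 100% = twice that signal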
697 NFkB inh = inhibitors of the PMA/ionomycin-induced NF-kB reporter in 697 B cells. 697 B-cell NF-kB luciferase reporter, 16 h. inhibition, % at 4 µM. hit rate 0.33% among 330,000; in the data active = inhibition above about 35%
GPR7 antag = antagonists of human GPR7 (neuropeptides B/W receptor 1); P48145; GPR7-expressing cells, fluorescence antagonist assay; inhibition, % at 4.4 µM; hit rate 1.1% among 290,000; AID 1861; in the data active = inhibition above about 16%, passing the limit was not always enough;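 also: cells stimulated with the agonist NPW; 0% = agonist with vehicle and 100% = vehicle without agonist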
Target sequence (P48145 whole entry, looked up): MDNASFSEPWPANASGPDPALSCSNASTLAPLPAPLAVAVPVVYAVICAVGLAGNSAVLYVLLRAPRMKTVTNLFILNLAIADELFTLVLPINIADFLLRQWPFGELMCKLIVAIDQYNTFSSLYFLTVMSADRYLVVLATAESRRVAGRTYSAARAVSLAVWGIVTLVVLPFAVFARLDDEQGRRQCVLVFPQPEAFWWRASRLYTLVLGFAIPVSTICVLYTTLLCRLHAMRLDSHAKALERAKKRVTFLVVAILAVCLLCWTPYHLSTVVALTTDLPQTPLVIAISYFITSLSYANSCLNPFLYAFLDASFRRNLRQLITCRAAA
Jurkat NFkB inh = lowers PMA/ionomycin-induced NF-kB signal in Jurkat cells; AID 435003; inhibition, % at 4 µM; hit rate 0.53% among 330,000; PMA/ionomycin-induced NF-kB luciferase reporter, luminescence; in the data active = inhibition above about 50%
T cruzi inh = T. cruzi replication inhibition. T. cruzi beta-gal in NIH3T3, luminescence, 90 h. inhibition, % (test concentration not listed). hit rate 1.4% among 300,000. AID 1885;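 active = mean inhibition across valid replicates above about 55%, limit read from the data; inconclusive = mean below that limit but half or more replicates reach it; inactive = mean below it, under half of replicates reach it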;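 also: signal also drops with host cell toxicity which is not excluded here; 0% = plate median of DMSO wells and 100% = zero luminescence signal; higher percent means less beta-gal luminescence so fewer parasites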
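assay system = mouse NIH/3T3 fibroblasts infected with β-gal-expressing T. cruzi Tulahuen C4 | input = 5,000 NIH/3T3 host cells per well | buffer or medium = DMEM plus 2% FBS | timing = 3 h host attachment, then at least 90 h co-culture | measured by = GalScreen luminescence, 60 min | evaluation = luminescence reflecting intracellular parasite burden, expressed as percent inhibition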
GPR7 antag conf = human GPR7 antagonism, confirmation assay; shares compounds with GPR7 antag; inhibition, % at 4.4 µM; GPR7-expressing cells, calcium fluorescence antagonist mode; hit rate 52% among 2,400; AID 1952; in the data active = inhibition above about 24%;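 also: stimulated with the GPR7 agonist NPW; 0% = agonist plus vehicle and 100% = vehicle alone without agonist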
MCHR1 antag = counter-screen for GPR7 antagonists: antagonists of human MCHR1 | inhibition, % at 4.4 µM | shares compounds with GPR7 antag | hit rate 62% among 2,400 | MCHR1-expressing cells, fluorescence antagonist assay; in the data active = inhibition above about 22%;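 also: 0% = vehicle with agonist and 100% = vehicle without agonist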
Starred values were filed as active, the others as inactive; ? = inconclusive; · = not tested or not shown.

SMILES	HSF1 inhib	HSF1 activator	697 NFkB inh	GPR7 antag	Jurkat NFkB inh	T cruzi inh	GPR7 antag conf	MCHR1 antag
CC(=O)Nc1c(N)c2ccccc2oc1=O	-3	-6	0	3	-4	8	·	·
CCn1c(CNC(=O)C2CCCCC2)cc2cc(C)ccc21	-1	-11	-10	28*	5	-11	-11	-2
COc1ccc(N2CCN(C(=O)CN(C)S(=O)(=O)c3cc(C)ccc3OC)CC2)cc1	-3	15	-2	0	7	-3	·	·
CCC(=O)Nc1c(S(=O)(=O)c2ccc(C)cc2)c2nc3ccccc3nc2n1C(C)c1ccccc1 (stereo not drawn)	0	12	-14	-7	5	23	·	·
O=[N+]([O-])c1ccc(NC(=S)NCc2ccc(F)cc2)cc1	8	12	1	40*	16	25	59*	71*
COc1ccc(N(C(=O)C2CCCCC2)S(=O)(=O)c2cccc3cccnc23)cc1	2	5	6	21*	0	10	1	12
CCCCN(C(=O)c1ccccc1OCc1ccc(F)cc1)c1c(N)n(CCC)c(=O)[nH]c1=O	8	9	-18	30*	11	11	16	9
CNCCCOc1ccc(Cl)cc1C(C)(C)C	-8	-4	-20	25*	-14	55*	41*	48*
COc1ccc([C@H]2CC(=O)C=C(c3ccc(Cl)c(C(F)(F)F)c3)C2)cc1	·	·	-11	·	-8	·	·	·
Cc1c(NC(=O)Nc2cccs2)cccc1[N+](=O)[O-]	38	47	14	36*	14	6	-9	36*
O=C(Cc1cccs1)N(Cc1cccs1)C1(C(=O)NC2CCCC2)CCCCC1	8	36	-16	47*	25	2	37*	51*
COc1ccc(C/C(=N\OC(C)=O)c2ccc(OC)cc2)cc1	1	21	-17	40*	-17	3	15	19
O=C(O)CC[C@@H](C(=O)O)N1C(=O)c2ccccc2C1=O	-23	-33	9	·	4	8	·	·
CCCNC(=O)N1C2=NC(C(=O)OC)=C(C(=O)OC)[C@@H]3N(Cc4ccccc4)c4ccccc4[C@]23C[C@H]1CO	13	-5	21	·	10	52	·	·
Cc1ccc(-n2c(SCC(=O)N3CCCCC3)nc(O)c(Cc3ccccc3)c2=O)cc1	7	4	-22	25*	2	-6	10	4
CCOC(=O)C(C(=O)Nc1ccccn1)C1CCCCC1 (stereo not drawn)	4	24	-4	-3	-12	-10	·	·
Cc1cn([C@@H](CCCCNC(=O)OC(C)(C)C)C(=O)NCCCCCCCCCCC(=O)N2CCN(C(=O)OC(C)(C)C)CC2)nn1	·	·	-59	·	33	·	·	·
O=c1c(/C=N/O)coc2ccc3ccccc3c12	·	·	-10	27*	-36	·	2	14
CCc1ccc(N2CCN(S(=O)(=O)CC34CCC(CC3=O)C4(C)C)CC2)cc1 (stereo not drawn)	11	37	-11	-18	12	2	·	·
CC(=O)N1N=C(c2cccc([N+](=O)[O-])c2)OC1c1ccc(Br)cc1 (stereo not drawn)	-2	3	-6	-11	16	-4	·	·
Cc1ccc(/C=N/N=C2\SCC(=O)N2CC2CC2)cc1	3	10	11	-19	-3	·	·	·
Cc1ccc(NC(=O)CN(C)C2CCCCC2)cc1Cl	-82*	-84	14	25*	-2	19	21	24*
CCc1c(C)nc(SCC(=O)Nc2ccc(Br)cc2)[nH]c1=O	3	3	7	2	1	-10	·	·
Cc1cccn2c(=O)c3cc(C(=O)NCCc4ccccc4)c(=N)n(Cc4ccco4)c3nc12	23	27	-42	20	22	53	·	·
CCCCC(O)(CCCC)C(=O)NN(C(=O)OCC)c1ccccc1	-9	-6	-12	32*	31	-20	35*	27*
SMILES	HSF1 inhib	HSF1 activator	697 NFkB inh	GPR7 antag	Jurkat NFkB inh	T cruzi inh	GPR7 antag conf	MCHR1 antag
CC1CCCC(NC(=S)Nc2ccc(SC(F)F)cc2)C1C (stereo not drawn)	-6	-7	8	45*	-9	18	32*	54*
CCc1cccc(C)c1NC(=O)CCNC(=O)c1cccc(C)c1	1	10	10	-10	11	-7	·	·
O=P(Cc1cc(Br)cc(Br)c1OCCO)(c1ccccc1)c1ccccc1	8	12	-1	33*	11	2	39*	20
CC(OC(=O)c1ccc2c(=O)n3c(nc2c1)CCCCC3)C(=O)Nc1ccc(F)cc1Cl (stereo not drawn)	-13	-22	5	-11	3	-19	·	·
CN(Cc1ccc(N(C)C)cc1)C(=O)c1cc2ccccc2o1	10	22	-12	41*	-20	42	10	26*
CCC(C)(C)NC(=O)C(c1ccc(C)cc1)N(CC1CCCO1)C(=O)CCC(=O)Nc1ccccn1 (stereo not drawn)	-1	0	5	-8	2	-6	·	·
